Test results published in ChEMBL document CHEMBL3751731, “Ferulic acid-carbazole hybrid compounds: Combination of cholinesterase inhibition, antioxidant and neuroprotection as multifunctional anti-Alzheimer agents” (Bioorg Med Chem, 2016).
Active and inactive are the calls of the source. The calls are words filed in the database; no cut-off is given here.

Columns and labels:
[1] = Antioxidant activity assessed as galvinoxyl radical scavenging activity at 10 uM after 19 hrs by UV spectrophotometric analysis; assay type: physicochemical
Procedure, shortened: (§1)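 Galvinoxyl radical at 2 µM in ethanol, with compounds in ethanol at 1, 2, 10, 50 or 100 µM. Mixture lines used an equimolar (1:1) blend with ferulic acid. A428 was recorded before addition and after 19 h once stable. Percent radical scavenged = (1 − Abst/Abs0) × 100.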

[2] = Antioxidant activity assessed as galvinoxyl radical scavenging activity at 50 uM after 19 hrs by UV spectrophotometric analysis; assay type: physicochemical; procedure, shortened: as §1
[3] = Antioxidant activity assessed as galvinoxyl radical scavenging activity at 2 uM after 19 hrs by UV spectrophotometric analysis; assay type: physicochemical; procedure, shortened: as §1
[4] = Antioxidant activity assessed as galvinoxyl radical scavenging activity at 1 uM after 19 hrs by UV spectrophotometric analysis; assay type: physicochemical; procedure, shortened: as §1
[5] = Antioxidant activity assessed as DPPH radical scavenging activity at 100 uM after 4 hrs by UV spectrophotometric analysis; assay type: physicochemical
Procedure, shortened: (§2)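 DPPH radical at 0.1 mM in ethanol. Test compounds were in ethanol at 1–100 µM (1, 2, 10, 50, 100). Mixture lines used an equimolar (1:1) blend with ferulic acid. Absorbance was read at 517 nm before addition (Abs0) and after 4 h once stable (Abst). Scavenging % = (1 − Abst/Abs0) × 100.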

[6] = Antioxidant activity assessed as DPPH radical scavenging activity at 50 uM after 4 hrs by UV spectrophotometric analysis; assay type: physicochemical; procedure, shortened: as §2
[7] = Antioxidant activity assessed as DPPH radical scavenging activity at 1 uM after 4 hrs by UV spectrophotometric analysis; assay type: physicochemical; procedure, shortened: as §2
[8] = Antioxidant activity assessed as DPPH radical scavenging activity at 2 uM after 4 hrs by UV spectrophotometric analysis; assay type: physicochemical; procedure, shortened: as §2
[9] = Antioxidant activity assessed as DPPH radical scavenging activity at 10 uM after 4 hrs by UV spectrophotometric analysis; assay type: physicochemical; procedure, shortened: as §2
[10] = Antioxidant activity assessed as galvinoxyl radical scavenging activity at 100 uM after 19 hrs by UV spectrophotometric analysis; assay type: physicochemical; procedure, shortened: as §1
Acetylcholinesterase [11] = target: Acetylcholinesterase (Electrophorus electricus, UniProt O42275); test: Inhibition of electric eel AChE using ATC as substrate preincubated for 5 mins followed by substrate addition measured after 2 mins by Ellman's assay
Cholinesterase [12] = target: Cholinesterase (Equus caballus, UniProt P81908); test: Inhibition of equine BChE using BTC as substrate preincubated for 5 mins followed by substrate addition measured after 2 mins by Ellman's assay
Cholinesterase [13] = target: Cholinesterase (Homo sapiens, UniProt P06276); test: Inhibition of human BChE using BTC as substrate preincubated for 5 mins followed by substrate addition measured after 2 mins by Ellman's assay
Procedure, shortened: (§3)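 Ellman's method with DTNB chromogen, acetylthiocholine (AChE) or butyrylthiocholine (BChE) iodide substrate, in potassium phosphate buffer pH 8.0 (KOH-adjusted). Compounds were diluted from ethanol stocks, with a top final concentration of 10^-4 M. At least five concentrations (normally 10^-4–10^-9 M) were run, each in triplicate, read at 412 nm at 25 °C. IC50 values are from inhibition curves, as means of at least three determinations.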

Acetylcholinesterase [14] = target: Acetylcholinesterase (Homo sapiens, UniProt P22303); test: Inhibition of human AChE using ATC as substrate preincubated for 5 mins followed by substrate addition measured after 2 mins by Ellman's assay; procedure, shortened: as §3
[15] = Antioxidant activity assessed as DPPH radical scavenging activity at 2 uM after 4 hrs by UV spectrophotometric analysis in presence of ferulic acid; assay type: physicochemical; procedure, shortened: as §2
[16] = Antioxidant activity assessed as DPPH radical scavenging activity at 1 uM after 4 hrs by UV spectrophotometric analysis in presence of ferulic acid; assay type: physicochemical; procedure, shortened: as §2
[17] = Antioxidant activity assessed as DPPH radical scavenging activity at 100 uM after 4 hrs by UV spectrophotometric analysis in presence of ferulic acid; assay type: physicochemical; procedure, shortened: as §2
[18] = Antioxidant activity assessed as DPPH radical scavenging activity at 50 uM after 4 hrs by UV spectrophotometric analysis in presence of ferulic acid; assay type: physicochemical; procedure, shortened: as §2
[19] = Antioxidant activity assessed as galvinoxyl radical scavenging activity at 50 uM after 19 hrs in presence of ferulic acid by UV spectrophotometric analysis; assay type: physicochemical; procedure, shortened: as §1
PC-12 [20] = test: Neuroprotective effect in rat PC12 cells assessed as alleviation of H2O2-induced toxicity at 1:1 compound to ferulic acid molar ratio after 24 hrs by MTT assay; assay type: functional, cell-based
Procedure, shortened: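 PC12 cells (F-12, 10% FBS, 37 °C, 5% CO₂; 2000 cells/well, 24 h pre-culture) were co-treated with compound (0.1, 1, 10, 50; DMSO <0.5%) and H₂O₂ for 24 h. The mixture line used a 1:1 molar blend with ferulic acid. MTT for 4 h, formazan dissolved in DMSO, A540, blank-subtracted. Viability is % of control; three independent trials, mean ± SEM.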

PC-12 [21] = test: Neuroprotective effect in rat PC12 cells assessed as alleviation of amyloid beta 42-induced toxicity at 1:1 compound to ferulic acid molar ratio after 24 hrs by MTT assay; assay type: functional, cell-based
Procedure, shortened: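 Aβ42 was dissolved in hexafluoroisopropanol, dried to a film, taken up in F-12 and held at 4 °C for 24 h. PC12 cells (2000/well, 24 h pre-culture) were co-treated with this Aβ42 and compound (0.1–50; DMSO <0.5%) for 24 h. The mixture line used a 1:1 blend with ferulic acid. MTT for 4 h, A540; % of control, three independent trials, mean ± SEM.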

[22] = Antioxidant activity assessed as galvinoxyl radical scavenging activity at 10 uM after 19 hrs in presence of ferulic acid by UV spectrophotometric analysis; assay type: physicochemical; procedure, shortened: as §1
[23] = Antioxidant activity assessed as galvinoxyl radical scavenging activity at 1 uM after 19 hrs in presence of ferulic acid by UV spectrophotometric analysis; assay type: physicochemical; procedure, shortened: as §1
[24] = Antioxidant activity assessed as DPPH radical scavenging activity at 10 uM after 4 hrs by UV spectrophotometric analysis in presence of ferulic acid; assay type: physicochemical; procedure, shortened: as §2
[25] = Antioxidant activity assessed as galvinoxyl radical scavenging activity at 100 uM after 19 hrs in presence of ferulic acid by UV spectrophotometric analysis; assay type: physicochemical; procedure, shortened: as §1
[26] = Antioxidant activity assessed as galvinoxyl radical scavenging activity at 2 uM after 19 hrs in presence of ferulic acid by UV spectrophotometric analysis; assay type: physicochemical; procedure, shortened: as §1

Sequence of Acetylcholinesterase (Electrophorus electricus, UniProt O42275) (O42275 whole entry): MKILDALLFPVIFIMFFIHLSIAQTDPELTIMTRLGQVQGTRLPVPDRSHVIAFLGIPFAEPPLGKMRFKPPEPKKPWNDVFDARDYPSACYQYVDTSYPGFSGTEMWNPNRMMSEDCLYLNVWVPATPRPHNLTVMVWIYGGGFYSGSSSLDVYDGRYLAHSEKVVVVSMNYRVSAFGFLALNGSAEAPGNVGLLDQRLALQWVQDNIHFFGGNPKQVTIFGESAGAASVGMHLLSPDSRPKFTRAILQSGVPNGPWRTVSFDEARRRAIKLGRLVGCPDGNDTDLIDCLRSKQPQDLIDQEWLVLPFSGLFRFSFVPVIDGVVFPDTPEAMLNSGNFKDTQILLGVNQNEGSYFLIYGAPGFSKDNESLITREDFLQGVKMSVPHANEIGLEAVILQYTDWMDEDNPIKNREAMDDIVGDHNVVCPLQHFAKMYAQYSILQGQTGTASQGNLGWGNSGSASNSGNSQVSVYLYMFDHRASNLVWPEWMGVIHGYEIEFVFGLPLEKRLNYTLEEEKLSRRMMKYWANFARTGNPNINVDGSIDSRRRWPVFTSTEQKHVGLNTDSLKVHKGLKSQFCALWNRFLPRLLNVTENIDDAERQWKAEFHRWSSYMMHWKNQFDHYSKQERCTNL
Sequence of Cholinesterase (Homo sapiens, UniProt P06276) (P06276 whole entry): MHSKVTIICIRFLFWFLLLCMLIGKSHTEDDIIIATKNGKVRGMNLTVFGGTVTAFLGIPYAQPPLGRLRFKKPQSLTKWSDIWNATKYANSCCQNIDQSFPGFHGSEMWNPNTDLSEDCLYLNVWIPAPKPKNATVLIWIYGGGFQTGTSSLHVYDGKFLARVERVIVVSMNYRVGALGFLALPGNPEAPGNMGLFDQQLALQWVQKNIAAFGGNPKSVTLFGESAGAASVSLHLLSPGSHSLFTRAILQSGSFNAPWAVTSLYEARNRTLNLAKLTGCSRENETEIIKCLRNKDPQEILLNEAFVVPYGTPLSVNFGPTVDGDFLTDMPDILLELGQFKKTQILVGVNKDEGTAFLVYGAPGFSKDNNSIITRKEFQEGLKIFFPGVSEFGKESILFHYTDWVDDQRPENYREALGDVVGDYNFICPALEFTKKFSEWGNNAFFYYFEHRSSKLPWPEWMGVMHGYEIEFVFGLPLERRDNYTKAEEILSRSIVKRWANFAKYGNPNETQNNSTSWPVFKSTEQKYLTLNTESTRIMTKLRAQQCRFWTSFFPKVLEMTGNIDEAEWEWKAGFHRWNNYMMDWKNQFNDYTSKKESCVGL
Sequence of Cholinesterase (Equus caballus, UniProt P81908) (P81908 whole entry): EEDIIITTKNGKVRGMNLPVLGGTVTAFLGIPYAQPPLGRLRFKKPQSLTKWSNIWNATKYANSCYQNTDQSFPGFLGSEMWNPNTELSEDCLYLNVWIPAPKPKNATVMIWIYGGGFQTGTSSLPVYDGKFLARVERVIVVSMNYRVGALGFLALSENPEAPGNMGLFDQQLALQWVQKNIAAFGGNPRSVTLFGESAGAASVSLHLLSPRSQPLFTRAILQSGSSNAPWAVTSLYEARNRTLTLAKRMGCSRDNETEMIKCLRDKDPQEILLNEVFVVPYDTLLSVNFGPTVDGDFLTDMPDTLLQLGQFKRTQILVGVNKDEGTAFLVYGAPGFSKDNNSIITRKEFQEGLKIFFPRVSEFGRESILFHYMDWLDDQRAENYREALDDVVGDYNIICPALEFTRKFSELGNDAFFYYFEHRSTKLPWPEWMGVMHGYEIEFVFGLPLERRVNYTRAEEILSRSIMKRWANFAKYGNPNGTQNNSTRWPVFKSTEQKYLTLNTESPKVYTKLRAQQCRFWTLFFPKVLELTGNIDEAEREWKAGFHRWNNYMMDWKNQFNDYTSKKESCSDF
Sequence of Acetylcholinesterase (Homo sapiens, UniProt P22303) (P22303 whole entry): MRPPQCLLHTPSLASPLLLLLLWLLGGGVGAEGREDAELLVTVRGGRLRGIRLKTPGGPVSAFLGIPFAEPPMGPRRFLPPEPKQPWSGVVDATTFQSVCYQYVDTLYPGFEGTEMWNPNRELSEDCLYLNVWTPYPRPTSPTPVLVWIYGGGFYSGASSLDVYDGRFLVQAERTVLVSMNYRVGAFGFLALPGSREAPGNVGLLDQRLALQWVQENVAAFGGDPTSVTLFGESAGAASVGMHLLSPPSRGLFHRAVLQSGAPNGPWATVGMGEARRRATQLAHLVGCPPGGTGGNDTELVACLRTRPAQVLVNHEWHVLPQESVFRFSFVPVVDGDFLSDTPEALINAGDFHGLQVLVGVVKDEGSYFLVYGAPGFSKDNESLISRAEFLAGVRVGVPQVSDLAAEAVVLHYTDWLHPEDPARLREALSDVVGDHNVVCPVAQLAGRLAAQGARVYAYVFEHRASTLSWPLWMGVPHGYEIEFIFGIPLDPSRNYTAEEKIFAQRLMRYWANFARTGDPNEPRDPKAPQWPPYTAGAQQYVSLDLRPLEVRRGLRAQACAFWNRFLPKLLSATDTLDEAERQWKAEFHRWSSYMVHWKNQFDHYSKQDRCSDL

| Structure (SMILES) | Activity [1] [%] | Activity [2] [%] | Activity [3] [%] | Activity [4] [%] | Activity [5] [%] | Activity [6] [%] | Activity [7] [%] | Activity [8] [%] | Activity [9] [%] | Activity [10] [%] | IC50 (Acetylcholinesterase [11]) [µM] | IC50 (Cholinesterase [12]) [µM] | also measured |
| --- | --- | --- | --- | --- | --- | --- | --- | --- | --- | --- | --- | --- | --- |
| COc1cc(/C=C/C(=O)O)ccc1O [FERULATE] | 33.7 | 52.2 | 15.8 | 6.6 | 92.2 | 72 | 30.3 | 44.4 | 63.1 | 79 |  |  |  |
| COc1ccc2c(c1)[nH]c1cccc(CN(C(=O)/C=C/c3ccc(O)c(OC)c3)C(C)C)c12 | 23.4 | 51.7 | 8 | 1.1 | 98 | 72.9 | 45.1 | 55 | 68.2 | 87.2 | 58.2 | 13.9 |  |
| COc1cc(/C=C/C(=O)N(Cc2ccccc2)Cc2cccc3[nH]c4ccccc4c23)ccc1O |  |  |  |  |  |  |  |  |  |  | > 100 |  |  |
| COc1ccc2c(c1)[nH]c1cccc(CN(Cc3ccccc3)C(=O)/C=C/c3ccc(O)c(OC)c3)c12 |  |  |  |  |  |  |  |  |  |  | > 100 |  |  |
| CCN(Cc1cccc2[nH]c3cc(OC)ccc3c12)C(=O)/C=C/c1ccc(O)c(OC)c1 | 40.3 | 78.2 | 29.2 | 11.1 | 94.9 | 86.4 | 33.1 | 59.2 | 71.3 | 91.9 | 61.6 | 19.8 |  |
| COc1cc(/C=C/C(=O)N(Cc2cccc3[nH]c4ccccc4c23)C2CCCC2)ccc1O | 66.6 | 85.7 | 54.5 | 25.9 | 90.3 | 85.7 | 25.9 | 54.5 | 66.6 | 90.3 | > 100 | 31.6 |  |
| CCN(Cc1cccc2[nH]c3ccccc3c12)C(=O)/C=C/c1ccc(O)c(OC)c1 | 55 | 82.8 | 40.1 | 24.7 | 86.3 | 82.8 | 24.7 | 40.1 | 55 | 86.3 | 18 | 13.8 |  |
| COc1ccc2c(c1)[nH]c1cccc(CN(C(=O)/C=C/c3ccc(O)c(OC)c3)C3CCCCC3)c12 | 50.9 | 72 | 40.9 | 25.6 | 88.6 | 82 | 38.6 | 47.9 | 50.9 | 88.6 | > 100 | 20.5 |  |
| COc1cc(/C=C/C(=O)N(Cc2cccc3[nH]c4ccccc4c23)C(C)C)ccc1O | 68 | 87.5 | 55.2 | 24.1 | 90.9 | 84.5 | 44.1 | 56.2 | 68.9 | 90.8 | 11.1 | 12.7 | IC50 (Cholinesterase [13]): 9 µM; IC50 (Acetylcholinesterase [14]): 22 µM |
| CC(C)NCc1cccc2[nH]c3ccccc3c12 |  |  |  |  |  |  |  |  |  |  | 21.6 | 8.9 | IC50 (Cholinesterase [13]): 8.1 µM; IC50 (Acetylcholinesterase [14]): 18 µM |
| COc1ccc2c(c1)[nH]c1cccc(CN(C(=O)/C=C/c3ccc(O)c(OC)c3)C3CCCC3)c12 | 37.4 | 66.8 | 24 | 14.8 | 90.4 | 86.8 | 34.8 | 54 | 67.4 | 87.4 | 88.2 | 25.9 |  |
| COc1cc(/C=C/C(=O)N(Cc2cccc3[nH]c4ccccc4c23)C2CCCCC2)ccc1O | 23.1 | 42 | 12.4 | 3.3 | 89.2 | 72 | 30.3 | 52.4 | 63.1 | 87.2 | > 100 | 22 |  |
| CCNCc1cccc2[nH]c3cc(Cl)ccc3c12 |  |  |  |  |  |  |  |  |  |  | 2.1 | 1.9 | Activity [15]: 44.7%; Activity [16]: 31.6%; IC50 (Cholinesterase [13]): 7.9 µM; Activity [17]: 93.2%; Activity [18]: 71.4%; Activity [19]: 51.4%; Activity (PC-12 [20]): Active; Activity (PC-12 [21]): inactive; Activity [22]: 30.1%; Activity [23]: 11%; IC50 (Acetylcholinesterase [14]): 5.1 µM; Activity [24]: 60.1%; Activity [25]: 83.2%; Activity [26]: 14.7% |
